One molecule from ChEMBL document CHEMBL4118197, “The discovery and preclinical evaluation of BMS-707035, a potent HIV-1 integrase strand transfer inhibitor” (Bioorg Med Chem Lett, 2018) can be followed below.

Data set [1] in a line: Clearance in Sprague-Dawley rat at 1 mg/kg, iv after 4 hrs. It is filed as ADME, organism-based. Conditions: in vivo. In outline:
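Male Sprague-Dawley rats given 1 mpk IV in PEG400/ethanol (90:10); blood sampled at 5 and 30 min and 1, 2 and 4 h post-dose; clearance from plasma profile.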

Data set [2] concerns the target Human immunodeficiency virus type 1 integrase (Human immunodeficiency virus 1, UniProt Q7ZJM1). Put plainly: Inhibition of HIV1 integrase strand transfer activity.

Chain of Human immunodeficiency virus type 1 integrase (Q7ZJM1 whole entry): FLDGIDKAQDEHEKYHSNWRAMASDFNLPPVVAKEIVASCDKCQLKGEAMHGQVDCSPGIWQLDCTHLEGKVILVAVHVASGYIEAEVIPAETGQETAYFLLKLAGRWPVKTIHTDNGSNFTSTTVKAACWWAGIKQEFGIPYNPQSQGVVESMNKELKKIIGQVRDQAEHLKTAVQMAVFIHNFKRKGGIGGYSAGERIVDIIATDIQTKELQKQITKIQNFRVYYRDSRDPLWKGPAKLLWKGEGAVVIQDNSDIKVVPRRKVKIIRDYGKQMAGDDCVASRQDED

For orientation: clearance means the rate of elimination divided by the concentration. Higher therefore signals efficient removal. Usually IC50 stands for the concentration that gives 50% inhibition. Low readings indicate higher potency, high ones lower potency. Take `CN(C)S(=O)(=O)c1c(CNC(=O)c2nc3n(c(=O)c2O)CCOC3(C)C)ccc(F)c1F`: in data set [1], the clearance turned out to be 62 mL/min/kg. Moreover, the IC50 in data set [2] came out at 10 nM.
